Bioassay records (PubChem BioAssay)
PP1 counter: counter-screen for PP5 inhibitors: inhibitors of human PP1-alpha; P62136; purified PP1alpha, OMFP fluorescence; AID 2235; hit rate 0.9% among 320,000; inhibition, % at 6.7 µM;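 active means inhibition above the mean inhibition of all tested compounds plus 3 SD, computed separately for each screening campaign, cut at about 15% in these data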
Target sequence (P62136 whole entry, looked up): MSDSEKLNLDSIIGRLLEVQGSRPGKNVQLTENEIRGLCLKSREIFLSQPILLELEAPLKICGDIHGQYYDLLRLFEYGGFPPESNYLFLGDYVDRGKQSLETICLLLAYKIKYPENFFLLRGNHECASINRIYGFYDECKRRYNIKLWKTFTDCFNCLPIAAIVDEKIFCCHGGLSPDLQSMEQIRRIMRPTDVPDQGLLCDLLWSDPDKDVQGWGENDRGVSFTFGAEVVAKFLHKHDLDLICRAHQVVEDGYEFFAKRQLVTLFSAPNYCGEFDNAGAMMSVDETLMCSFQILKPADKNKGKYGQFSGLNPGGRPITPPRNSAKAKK
STEP block: STEP (human) phosphatase inhibition; P54829; hit rate 0.25% among 360,000; recombinant STEP, OMFP fluorogenic substrate, fluorescence; inhibition, % at 20 µM;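 active means inhibition at 20 µM, scaled per plate between control wells, above about 37%, limit read from the data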
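Assay system: isolated STEP enzyme / Timing: 20 min at room temperature, dark / Doses: 20 µM, 1% DMSO / Technique: fluorescence intensity, excitation 480 nm, emission 540 nm / Reagent: fluorogenic phosphatase substrate OMFP at 25 µM final / Measure: percent inhibition scaled to no-enzyme and uninhibited-enzyme controls, plate-pattern corrected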
PP5 primary: blocks human protein phosphatase 5 activity; P53041; purified PP5c, OMFP substrate fluorescence; inhibition, % at 6.7 µM; hit rate 0.18% among 320,000;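 active means inhibition above the campaign's mean inhibition across all tested compounds plus 3 SD, cut at about 9.5% in these data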
LMPTP inh: blocks human LMPTP phosphatase; P24666; recombinant LMPTP-A, OMFP fluorogenic substrate, fluorescence intensity; inhibition, % at 20 µM; hit rate 0.22% among 360,000; AID 651560;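 active means compounds that cut the enzyme signal by at least half of the control window in the single-dose screen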
Target sequence (P24666 whole entry, looked up): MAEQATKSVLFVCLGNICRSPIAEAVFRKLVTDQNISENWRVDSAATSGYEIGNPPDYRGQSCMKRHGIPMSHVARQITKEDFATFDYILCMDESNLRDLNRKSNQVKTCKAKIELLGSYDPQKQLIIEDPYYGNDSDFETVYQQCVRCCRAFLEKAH
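Test system: LMPTP-A phosphatase enzyme. Amount: LMPTP-A at 0.625 nM final in the reaction. Reagent: OMFP substrate, 400 µM final. Times: 50 min at room temperature. Signal: endpoint fluorescence intensity from OMFP dephosphorylation. Read-out basis: % inhibition. Benchmarks: no-enzyme and uninhibited controls.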
Scp-1 inhibitor: blocks human Scp-1 phosphatase activity | Q9GZU7 | Recombinant Scp1, phosphopeptide, malachite green phosphate absorbance | inhibition, % at 20 µM | hit rate 0.88% among 340,000;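 active means inhibition above about 50% at 20 µM, limit read from the data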
Target sequence (Q9GZU7 76-261 limits assumed): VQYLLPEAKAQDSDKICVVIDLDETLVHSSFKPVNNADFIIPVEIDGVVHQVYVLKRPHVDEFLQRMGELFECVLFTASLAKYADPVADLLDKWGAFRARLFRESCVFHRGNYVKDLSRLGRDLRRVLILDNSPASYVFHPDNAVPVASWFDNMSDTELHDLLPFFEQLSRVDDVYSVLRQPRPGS
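Material – SCP-1 phosphatase catalytic domain, residues 76-261 · Buffer or medium – Acidic Tris acetate buffer with magnesium and detergent · Also added – Phospho 17-mer peptide substrate · Compound – single 20 µM dose, 1% DMSO · Times – 45 min room-temperature reaction, 5 min colour, 30 min stabiliser · Technique – Phosphate-binding colour reagent, absorbance read at 630 nm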
Scp-1 conf: confirmation of human Scp-1 phosphatase inhibitors; recombinant SCP-1 catalytic domain, phosphate release, malachite green absorbance; inhibition, % at 20 µM; hit rate 61% among 2,500; AID 540281; shares compounds with Scp-1 inhibitor
MG interference: colorimetric interference in Scp-1 counter-screen. Colorimetric interference counterscreen, malachite green absorbance 630 nm. shares compounds with Scp-1 inhibitor. apparent inhibition (interference), % at 20 µM. 2,500 tested, under 10 active;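 further: compounds added after enzyme reaction finished so only phosphate colour detection is probed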
Scp1 DSF: binds human Scp-1, shifting its melting temperature; Recombinant SCP1, Sypro Orange thermal shift Tm; shares compounds with Scp-1 inhibitor; hit rate 25% among 1,500; thermal shift relative to vanadate control, % at 40 µM;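 active means substances whose mean melting-temperature shift, as a percentage of the reference inhibitor's shift, reaches about 5.3%, limit read from the data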
Numbers stand for hits; 0 = inactive; - = no result shown. An excerpt weighted towards active compounds, which were near 1.9% of everything screened.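 How the source made its calls, unless noted: active means inhibition of at least 30% at 20 µM; inactive means the rest.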

SMILES | PP1 counter | STEP block | PP5 primary | LMPTP inh | Scp-1 inhibitor | Scp-1 conf | MG interference | Scp1 DSF
Cn1nnc(-c2ccc(OCc3ccccc3F)cc2)n1 | 0 | 0 | 0 | 0 | 65 | 0 | 0 | -
CC(=O)OCCCn1c(C)[n+](C)c2cc(Cl)c(Cl)cc21 | 0 | 0 | 0 | 0 | 73 | 0 | 0 | -
O=C(N/N=C/C=C\c1ccco1)c1ccccn1 | 0 | 0 | 0 | 0 | 52 | 39 | 0 | 0
CCC[N+]1(CC#CC2(O)CCCCC2)CCOCC1 | 0 | 0 | 0 | 0 | 58.7 | 76.7 | 0 | 0
COc1ccc(N2Cc3cccc(C(=O)N4CCOCC4)c3C2=O)cc1 | 0 | 0 | 0 | 0 | 0 | - | - | -
CCOC(=O)c1ccc(Cl)c(NC(=O)c2ccc(-c3ccccc3)cc2)c1 | 0 | 0 | 0 | 0 | 0 | - | - | -
O=C1[C@@H]2Cc3c([nH]c4ccccc34)C(c3ccccc3)N2C(=O)CN1CCO (stereo partly drawn) | 0 | 0 | 0 | 0 | 0 | - | - | -
CCCc1nc2sc3ccccc3c(=O)c2c(=O)n1Cc1ccco1 | - | 0 | - | 0 | 68.1 | 54.1 | 0 | 0
O=Cc1c[nH]c2ccc(NC(=O)OCc3ccccc3)cc12 | - | 0 | - | 0 | 0 | - | - | -
CCOC(=O)c1c(SCC(=O)Nc2nc(C)cs2)nc(=O)[nH]c1C | 0 | 0 | 0 | 0 | 0 | - | - | -
O=C(COc1ccccc1)NC1C(=O)N2C(C(=O)O)=C(Cl)CSC12 (stereo not drawn) | 0 | 0 | 0 | 0 | 0 | - | - | -
C/C(CCc1ccc2c(c1)OCO2)=N\NC(=O)c1ccccc1 | 0 | 0 | 0 | 0 | 0 | - | - | -
Cc1ccc(S(=O)(=O)N[C@H](C(=O)OCC(=O)NC(=O)NCc2ccco2)C(C)C)cc1 | - | 0 | - | 0 | 62 | 0 | 0 | -
Cc1onc(-c2ccccc2)c1C(=O)N(C)CC(=O)Nc1ccc(F)c(F)c1F | - | 0 | - | 0 | 0 | - | - | -
O=C(CCS(=O)(=O)c1ccc(Br)cc1)NC1CCCCCC1 | 0 | 0 | 0 | 0 | 70 | 69 | 0 | 0
O=C(Cc1ccccc1)Nc1cccc(-c2nc3ncccc3o2)c1 | 0 | 0 | 0 | 0 | 68 | 0 | 0 | -
CC(CNc1ccccc1O)C(=O)O (stereo not drawn) | 0 | 0 | 0 | 0 | 73.1 | 43.4 | 0 | 0
Oc1c(CNc2ccccc2)cc(COCc2ccccc2)c2cccnc12 | - | 0 | - | 0 | 0 | - | - | -
COc1cc(/C=N/N=C(N)N)ccc1OCc1ccc(Cl)cc1 | 0 | 0 | 0 | 0 | 0 | - | - | -
O=C(N/N=C/c1cccnc1)c1cccc(NC(=O)c2ccc(Cl)cc2)c1 | 0 | 96.8 | 0 | 0 | 82.2 | 65.4 | 0 | 0
O=C(COC(=O)c1cc(-c2ccccc2Cl)nc2ccccc12)Nc1ncc(C(F)(F)F)cc1Cl | 0 | 0 | 0 | 0 | 50.3 | 35.7 | 0 | 0
CCc1n[nH]c2c1/C(=N\O)CC(c1ccccc1)C2 (stereo not drawn) | 0 | 0 | 0 | 0 | 0 | - | - | -
O=C(O)c1ccccc1C(=O)Nc1cccc([N+](=O)[O-])c1 | 0 | 0 | 0 | 0 | 0 | - | - | -
O=C(O)c1cc(-c2ccc(/C=c3\sc4nc5ccc(Br)cc5n4c3=O)o2)ccc1Cl | 0 | - | 0 | - | - | - | - | -
Cc1ccc(C2=NN(C(=O)C3CCCO3)C(c3ccco3)C2)cc1 (stereo not drawn) | 0 | 0 | 0 | 0 | 0 | - | - | -
SMILES | PP1 counter | STEP block | PP5 primary | LMPTP inh | Scp-1 inhibitor | Scp-1 conf | MG interference | Scp1 DSF
N=C1/C(=C\c2ccc(Br)o2)C(=O)N=C2SC(CC(=O)N3CCCCC3)=NN12 | 0 | 0 | 0 | 0 | 79.7 | 47.6 | 0 | 12.3
COc1ccc(-n2ncc3c(NCC4CCCO4)ncnc32)cc1 (stereo not drawn) | 0 | 0 | 0 | 0 | 0 | - | - | -
C(=C\c1ccccc1)/CN1CCN(Cc2nc(Cc3ccccc3)no2)CC1 | 0 | 0 | 0 | 0 | 53.2 | 0 | 0 | -
Cc1ccc(C(=O)Nc2cccc(NC(=O)c3ccc(C)c([N+](=O)[O-])c3)n2)cc1[N+](=O)[O-] | 0 | 0 | 0 | 0 | 70 | 67 | 0 | 14
CCn1cc(C(=O)Nc2sc(C)c(C)c2C(=O)OC)cn1 | 0 | 0 | 0 | 0 | 0 | - | - | -
Cc1ccc(-c2ccc(/C=N\NC(=O)c3cc4c(ccc5ccccc54)o3)o2)cc1[N+](=O)[O-] | 0 | 0 | 0 | 0 | 0 | - | - | -
Cn1c(SCC(=O)N/N=C/C=C/c2ccco2)nc2ccccc21 | 0 | 0 | 0 | 0 | 73 | 62 | 0 | 0
CCc1ccc(C(C)NC(=O)Cn2cnc3c(=O)n(C)c(=O)n(C)c32)cc1 (stereo not drawn) | 0 | 0 | 0 | 0 | 0 | 0 | 0 | -
CN(CCC#N)C(=O)COC(=O)c1c2c(nc3ccccc13)/C(=C\c1ccco1)CC2 | - | 0 | - | 67.3 | 84.4 | 53.5 | 0 | 10.3
CCS(=O)(=O)C1=NN2C(=N)/C(=C\c3ccc(OCCOc4cccc(OC)c4)c(OC)c3)C(=O)N=C2S1 | 16.1 | 0 | 0 | 0 | 67.1 | 65.1 | 0 | 11.2
COC(=O)Cn1c(=O)c2c(n(Cc3ccccc3)c1=O)N/C(=C/c1ccc(Br)cc1)C2=O | 0 | 0 | 0 | 0 | 107 | 57 | 0 | 12
Brc1ccc(CSc2ncn[nH]2)cc1 | 0 | 0 | 0 | 0 | 50.8 | 0 | 0 | -
O=C(O)c1ccc(-n2c(-c3cc(-c4ccco4)[nH]n3)n[nH]c2=S)cc1 | 0 | 0 | 0 | 0 | 67 | 69 | 0 | 0
COc1ccccc1N(CC(=O)NC1CCCCC1C)S(=O)(=O)c1cccs1 (stereo not drawn) | - | 0 | - | 0 | 0 | - | - | -
Cc1cc(/C=N/NC(=O)c2cccc(N(C)C)c2)c(C)n1-c1cc(C(=O)O)cc(C(=O)O)c1 | - | 0 | - | 0 | 66.1 | 53.2 | 0 | 7.5
Cn1ncc2c(N3CCC(Cc4ccccc4)CC3)ncnc21 | 0 | 0 | 0 | 0 | 0 | - | - | -
COc1cccc(Sc2nc(-c3ccccc3)ncc2S(C)(=O)=O)c1 | 0 | 0 | 0 | 0 | 0 | - | - | -
O=C(CN1CCN(Cc2ccc(F)cc2Cl)C1=O)NCCc1ccccc1 | 0 | 0 | 0 | 0 | 50.4 | 0 | 0 | -
Cc1ccc(S(=O)(=O)N2CCCC(C(=O)NCc3ccccc3F)C2)cc1 (stereo not drawn) | 0 | 0 | 0 | 0 | 0 | - | - | -
COc1ccccc1Oc1nc(-c2ccccc2)cc(C)c1S(C)(=O)=O | 0 | 0 | 0 | 0 | 0 | - | - | -
O=C1NCCN1CCNS(=O)(=O)c1ccc2ccccc2c1 | 0 | 0 | 0 | 0 | 0 | 0 | 0 | -
CC(/C=N/NC(=O)Cc1cccn1C)=C\c1ccccc1 | 0 | 0 | 0 | 0 | 0 | - | - | -
CC(=O)c1ccc(NC(=O)CN2C(=O)COc3ccc(S(=O)(=O)N4CCCC4)cc32)cc1 | 0 | 0 | 0 | 0 | 69.5 | 47.0 | 0 | 11.9
O=C1CC(=C(c2ccccc2)c2ccccc2)C(=O)N1CCN1CCN(c2cccc(Cl)c2)CC1 | 0 | 0 | 0 | 0 | 0 | - | - | -
